An excerpt weighted towards active compounds, which were near 1.9% of everything screened.
CHRM4 PAM = potentiates acetylcholine response at human M4 receptor; CHO-K1 hM4/Gqi5, Fluo-8 calcium fluorescence, ACh EC20; 0% = ACh EC20, 100% = maximal ACh; activation, % at 3 µM; 360,000 compounds, 0.4% hits; AID 624126;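 active means activation above its plate's cutoff, the mean activation of sample wells plus 3 SD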
Target sequence (P08173 whole entry, looked up): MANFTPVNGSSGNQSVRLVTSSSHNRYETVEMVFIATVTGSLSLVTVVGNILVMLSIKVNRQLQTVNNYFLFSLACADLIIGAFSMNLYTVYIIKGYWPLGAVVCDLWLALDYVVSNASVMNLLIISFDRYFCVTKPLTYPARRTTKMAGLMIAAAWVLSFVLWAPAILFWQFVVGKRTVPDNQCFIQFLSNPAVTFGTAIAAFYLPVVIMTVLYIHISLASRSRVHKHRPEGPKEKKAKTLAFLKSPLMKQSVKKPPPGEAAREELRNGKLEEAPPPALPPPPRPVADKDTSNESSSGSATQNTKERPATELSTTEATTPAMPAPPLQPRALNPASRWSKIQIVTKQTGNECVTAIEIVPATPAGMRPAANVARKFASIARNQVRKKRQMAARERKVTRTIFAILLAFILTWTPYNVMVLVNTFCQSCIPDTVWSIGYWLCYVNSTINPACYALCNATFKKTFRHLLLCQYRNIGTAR
M5 PAM = positive allosteric modulators of human muscarinic M5 receptor; CHO-K1 hM5, Fluo-8 calcium, ACh EC20 PAM; 0% = ACh EC20, 100% = ACh EC100; activation, % at 3 µM; 360,000 compounds, 0.3% hits; AID 624038;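 active means activation above the run cutoff, the mean activation of all test compounds plus 3 SD, cut at about 18% in these data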
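Assay system – human M5 receptor in CHO-K1 cells · Read-out – % activation, ACh-normalized · Technique – Fluo-8 calcium fluorescence · Dosing – single-point, 3 µM nominal · Incubation – Fluo-8 loading 80 min at 37 °C plus 30 min room temperature · Repeats – singlicate, one well per test compound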
CHRM4 agonist = agonists of human muscarinic M4 receptor (CHRM4) | activation, % at 3 µM | CHO-K1 hM4/Gqi5, Fluo-8 calcium fluorescence; vehicle 0%, full acetylcholine response 100% | 360,000 compounds, 0.14% hits | P08173;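 active means activation above the run mean over all test wells plus 3 SD, cut at about 32% in these data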;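 further: peak over basal fluorescence ratio per well then scaled between controls; 0% = DMSO wells and 100% = acetylcholine at EC100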
M5 ag = CHRM5 agonism in calcium assay | P08912 | CHO-K1 hM5 cells, Fluo-8 calcium fluorescence; 0% DMSO wells, 100% maximal acetylcholine response | activation, % at 3 µM | 360,000 compounds, 0.19% hits | AID 624037;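 active means activation above the run's mean over test compounds plus 3 SD, cut at about 23% in these data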;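 further: signal is peak over basal fluorescence ratio across the kinetic read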
CHRM5 antagonist = CHRM5 antagonism in calcium assay; P08912; CHO-hM5 cells, Fluo-8 calcium fluorescence, ACh EC80; inhibition, % at 3 µM; 360,000 compounds, 0.59% hits; AID 624040;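 active means inhibition above a per-plate cutoff, the mean of that plate's test compounds plus 3 SD, cut at about 27% in these data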;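 further: 0% = acetylcholine EC80 with DMSO and 100% = DMSO without agonist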
M4 antag = CHRM4 antagonism in calcium assay; P08173; CHO-hM4 cells, ACh EC80, Fluo-8 calcium fluorescence; inhibition, % at 3 µM; 360,000 compounds, 0.73% hits;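 active means inhibition above its plate's cutoff, the mean inhibition of sample wells plus 3 SD, cut at about 27% in these data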;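 further: 0% = acetylcholine EC80 with DMSO and 100% = DMSO without agonist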
* hit, by the source's call; ! = repeats disagree.

SMILES	CHRM4 PAM	M5 PAM	CHRM4 agonist	M5 ag	CHRM5 antagonist	M4 antag
c1ccc2c(c1)Cn1nnnc1-2	11.5	18.4*	0.4	1.4	-7.7	4.4
c1sc2[n+](c1C13CC4CC(CC(C4)C1)C3)CCS2	-12.3	-5.8	0.1	-8.7	-2.1	34.3*
CC(C)(C(=O)N1CCC1(C)C(=O)NS(=O)(=O)c1cccc(C#N)c1)c1ccccc1 (stereo not drawn)	4.9	-2.0	1.1	2.0	5.1	-6.5
CC1=CC(C)(C)N2C(=O)C(=Nc3ccc(O)cc3)c3cccc1c32	22.7	6.3	-0.4	38.0*	5.1	25.6
COc1ccc(C(=O)OCN2C(=O)c3ccccc3C2=O)cc1	3.0	-3.9	0.3	-3.0	9.9	-1.4
COC(=O)c1cccc(NC(=O)/C=C/c2ccc3c(c2)OCO3)c1	-2.5	-6.7	7.2	1.0	8.0	7.0
CCn1cc(C(=O)NCCOC)c(=O)c2ccc(C)nc21	-2.3	-16.1	0.0	-3.8	0.0	0.5
CC1(C(=O)NS(=O)(=O)C2CC2)CCCN(C(=O)c2ccccc2OC(F)(F)F)C1 (stereo not drawn)	8.1	-0.8	0.7	0.8	-2.8	-17.6
COC(C/C=C/C(=O)[C@H](C)OCc1ccccc1)OC	4.8	-0.5	0.6	2.4	13.7	-6.2
CCCCc1ccc(S(=O)(=O)NC(=O)C2(C)CCN2C(=O)c2cccc(F)c2)cc1 (stereo not drawn)	-2.7	-0.3	-0.1	0.6	4.5	-0.2
CCn1cc(C(=O)NCCCOC)c(=O)c2cc(S(=O)(=O)N(C)C3CCCCC3)ccc21	-2.9	-4.8	5.6	-0.5	-1.5	-3.3
C[C@@H]1C2CC(C/C2=N\NC(=O)c2ccncc2)C1(C)C (stereo partly drawn)	1.1	38.9*	1.3	2.0	11.7	-8.2
CC(C)c1nc2c(c(=O)c3ccccc3n2C)c(=O)n1CCc1ccccc1	-7.7	-4.9	6.4	0.6	18.1	-0.2
Cc1cccc(OCCOC(=O)c2c(-c3ccccc3)noc2C)c1	-3.9	-2.2	-0.8	-4.5	4.8	-1.9
CCCCC(=O)Nc1ccc(N2CCN(C(=O)c3ccco3)CC2)cc1	-0.3	-5.1	1.9	-2.9	3.5	-3.8
C/C(=N\NC(=O)Cn1nc(C)c([N+](=O)[O-])c1C)c1ccco1	-6.1	-1.7	8.1	-4.0	8.8	6.7
CC(=O)Nc1ccc(S(=O)(=O)Nc2nc(C)nc3sc(C)c(C)c23)cc1	21.3*	9.9	-0.9	-1.7	-19.5	-12.5
Cc1ccc(NC(=S)NCC2CCCO2)cc1 (stereo not drawn)	26.0*	0.4	1.7	-2.0	-10.3	-2.8
Cc1ccccc1-c1cccc([C@@H]2C[C@H]3[C@H](CON3C)CN2C(=O)C(C)(C)C)c1	7.6	-1.6	0.9	1.6	-4.8	-8.5
OC(c1ccccc1)(c1ccccc1)C1CCN(CCCOc2ccc3c(c2)CCCC3)CC1	-12.0	-23.5	14.9	-2.6	26.5	31.8*
CCN1CCN(CCNC(=O)c2ccc(/C=C3/Sc4ccccc4N(Cc4ccccc4C)C3=O)cc2)CC1	-45.5	-12.3	33.1*	-7.6	9.0	16.2
O=C(O)CCSc1ccccn1	12.7	3.3	3.8	0.6	-7.8	3.2
CCCc1nnc(SCc2ccc(C(=O)OC)o2)n1N	1.4	2.6	0.6	-0.4	-1.0	-0.8
CCN(c1nc(N)c(C(=O)N=C(N)N)nc1Cl)C(C)C	0.2	0.5	-0.2	-0.8	-0.5	0.0
Cc1ccc(O)c([C@H](CCN(C(C)C)C(C)C)c2ccccc2)c1	-18.6	-18.2	5.2	-0.2	98.9*	99.7*
SMILES	CHRM4 PAM	M5 PAM	CHRM4 agonist	M5 ag	CHRM5 antagonist	M4 antag
OCCN1CCN(C2Cc3cc(Cl)ccc3Sc3ccc(Cl)cc32)CC1 (stereo not drawn) (tested in a mixture with another compound)	-16.7	-10.8	13.2	-8.9	8.1	20.9
CCS(=O)(=O)Nc1ccccc1C(N)=O	-0.6	1.3	1.2	-3.3	1.6	2.1
CCC(=O)Nc1ccc(NC(=S)NC(=O)/C=C/c2ccco2)cc1	7.2	-2.3	2.0	-2.2	8.1	-9.4
CC(=O)c1ccc(S(=O)(=O)NCCC(=O)NC2CCN(Cc3ccccc3)CC2)cc1	11.3	18.7*	0.5	-1.4	2.6	-19.3
O=C(O)CCC(=O)Nc1sc2c(c1C(=O)Nc1cccc3ccccc13)CCCCC2	-0.4	1.1	0.9	0.2	0.6	1.2
O=C(Nc1ccc(F)cc1)N1CCN(C(=O)C2CCCO2)CC1 (stereo not drawn)	-4.0	-2.5	1.4	-1.8	15.6	7.5
Cc1ccc(F)cc1NC(=O)CCc1c(C)[nH]c(=O)c(C#N)c1C	0.3	4.1	0.4	-1.7	3.6	10.8
CC(C)C1Cc2ccccc2-c2[nH]c(=S)[nH]c(=O)c21 (stereo not drawn)	-3.8	1.3	1.0	-2.7	-5.9	-8.8
CC(C)C[C@H]1CNC(=S)N1CC1CCN(CCC23CC4CC(CC(C4)C2)C3)CC1	-16.1	-19.5	3.1	-3.4	49.2*	66.6*
Oc1ccc(Cl)cc1Cc1cc(Cl)ccc1O	-14.8	-13.5	25.6	4.7	11.0	27.3*
COc1ccc(-c2csc(N(CCCN(C)C)C(=O)c3ccc(F)cc3)n2)cc1	49.8*	-10.9	16.2	-16.2	-0.7	35.3*
O=[N+]([O-])c1ccc(NCc2ccccc2N2CCC(CO)CC2)nc1	-4.9	-10.0	2.4	0.7	6.4	-2.4
CCN(CC(=O)Nc1cc(Cl)cc(Cl)c1)CC(=O)NC1CCS(=O)(=O)C1 (stereo not drawn)	1.5	13.3	1.5	-2.8	4.8	-4.7
O=C(Cn1nnc(-c2ccc([N+](=O)[O-])cc2)n1)NNC(=O)c1ccccc1	-1.7	-7.5	2.3	-4.0	31.1*	14.6
CCCC(=O)N1CCN(c2ccc(NC(=O)c3cc4ccccc4o3)cc2Cl)CC1	-20.7	-20.5	18.8	2.9	21.2	37.8*
CC(C)N1CCC1(C)C(=O)Nc1cccc2ccccc12 (stereo not drawn)	0.6	5.3	-0.3	-3.6	12.3	-5.0
COc1ccc(CSCCc2n[nH]c(=S)n2-c2ccccc2)cc1	-25.9	-0.8	4.4	-0.1	4.3	48.5*

Source: PubChem BioAssay
